RORA act: activators of human nuclear receptor RORA. activation, % at 10 µM. CHO-K1 Gal4-RORA LBD luciferase reporter, luminescence; percent increase over mock-subtracted basal signal. AID 560. P35398. actives 1.5% (n = 65,000);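 active = activation above the mean of all tested compounds plus 3 SD, cut at about 49% in these data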;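 also: 0% = DMSO-treated RORA cells and 100% = added signal equal to DMSO minus mock-transfected cells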
Target sequence (P35398 whole entry, looked up, the tested form may be a part): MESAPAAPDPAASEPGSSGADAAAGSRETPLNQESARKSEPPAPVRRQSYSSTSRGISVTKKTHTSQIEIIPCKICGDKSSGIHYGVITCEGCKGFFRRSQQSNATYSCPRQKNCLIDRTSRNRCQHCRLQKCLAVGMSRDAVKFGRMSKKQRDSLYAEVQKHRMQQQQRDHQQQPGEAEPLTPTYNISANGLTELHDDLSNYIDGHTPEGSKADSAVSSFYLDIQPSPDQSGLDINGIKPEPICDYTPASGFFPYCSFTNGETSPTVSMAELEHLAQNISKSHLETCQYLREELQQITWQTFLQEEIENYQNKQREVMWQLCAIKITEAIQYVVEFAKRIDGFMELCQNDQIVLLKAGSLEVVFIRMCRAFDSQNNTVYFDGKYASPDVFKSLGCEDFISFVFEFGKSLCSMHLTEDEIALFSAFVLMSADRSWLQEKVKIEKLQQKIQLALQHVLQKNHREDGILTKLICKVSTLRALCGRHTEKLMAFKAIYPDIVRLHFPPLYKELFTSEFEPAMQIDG
M1 antagonist: blocks the rat M1 muscarinic receptor response to acetylcholine; P08482; CHO-M1 cells, Fluo-4 calcium, ACh EC80 antagonist mode; active compounds read low; B-score at 10 µM; actives 3.4% (n = 64,000);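 active = calcium fluorescence response, raw or row-and-column corrected B-score, differing from the plate sample mean either way at a set confidence level, mostly lower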
S1P1 ag-PAM: activates or potentiates agonism at human S1P1 receptor | P21453 | S1P1 CRE-bla cells, forskolin, beta-lactamase FRET, potentiator mode; S1P1 agonist co-added at EC20, 2 nM; 100% = saturating reference agonist, 0% = basal | activation, % at 9.5 µM | actives 0.57% (n = 56,000) | AID 449;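 active = activation above a cutoff set at the mean activation of all tested compounds plus 3 SD, cut at about 54% in these data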;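 also: forskolin at 4 µM as EC80 and the EC20 agonist is SEW2871; 100% = SEW2871 at its EC100 plus forskolin at EC80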
M1 ag: M1 muscarinic receptor agonism; B-score at 10 µM; actives 3% (n = 64,000); CHO-M1 cells, Fluo-4 calcium fluorescence, agonist mode; active compounds read high;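 active = fluorescence rise, raw or as B-score row- and column-corrected plate score, outside the 99.7% band of its plate's samples, either direction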
SF1 activator: activators of human nuclear receptor SF-1; Q13285; AID 522; CHO-K1 Gal4-SF-1 LBD luciferase reporter; % increase over DMSO SF-1-specific signal; actives 1.9% (n = 65,000); activation, % at 10 µM;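 active = activation above the mean activation of all tested compounds plus 3 SD, cut at about 50% in these data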
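Assay system – CHO-K1 cells with Gal4–hSF-1 LBD chimera plus Gal4-driven luciferase · Quantity – 4,000 cells per well · Times – compound added 1 h post-seeding, 20 h exposure at 37 °C, 5% CO2 · Measured by – luciferase light emission · Benchmarks – DMSO and mock-transfected background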
S1P3 agonist: S1P3 (human) receptor agonism. Q99500. S1P3 NFAT-BLA reporter cells, FRET ratio; relative to 1 µM S1P, basal subtracted. activation, % at 4.5 µM. actives 0.1% (n = 60,000). AID 373;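 active = activation above the screen-wide mean plus 3 SD, cut at about 4.5% in these data, passing the limit was not always enough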
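Benchmarks: high control 1 µM S1P / System: stable CHO line with human S1P3, Gα16, NFAT-BLA reporter / Dosing: single compound concentration, 4.5 µM final / Timing: 4 h compound at 37 °C, 2 h substrate at RT / Measured by: FRET β-lactamase substrate fluorescence, excitation 405 nm, 460/535 nm emission ratio, background-subtracted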
M1 agonist conf: rat M1 muscarinic agonism, confirmation; AID 1488; fluorescence change (max-min) at 10 µM; CHO-M1 cells, Fluo-4 calcium fluorescence, agonist mode; actives lie on both sides; actives 19% (n = 1,700); shares compounds with M1 ag;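 active = fluorescence change differs from the solvent-only DMSO control mean at a set confidence level in both duplicate runs; inconclusive = differs from solvent-only control mean in just one of two runs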;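 also: an EC20 dose of acetylcholine follows compound addition during the same imaging run; raw fluorescence intensity difference in instrument units with no normalization to controls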
M4 ag counter: rat M4 muscarinic agonism, M1 counter-screen; fluorescence change (max-min) at 10 µM; AID 1741; shares compounds with M1 ag; CHO M4/Gqi5 cells, Fluo-4 calcium fluorescence, agonist mode; actives lie on both sides; actives 9% (n = 1,700);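 active = fluorescence change differing from the plate's solvent-only control wells at 99.7% confidence in both duplicates, whether higher or lower; inconclusive = differs from solvent controls in only one of two duplicates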
M1 antag conf: confirmation of rat M1 muscarinic receptor antagonists | shares compounds with M1 antagonist | CHO-M1 cells, Fluo-4 calcium, ACh EC80 antagonism; active compounds read low | calcium response (max-min fluorescence) at 10 µM | actives 43% (n = 1,700);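 active = calcium response below the same-plate mean of wells given acetylcholine alone at its 80%-effect dose, minus 3 SD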;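 also: raw fluorescence intensity difference in arbitrary instrument units and not normalized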
mGluR4 antag: acts on human mGluR4 in M1 antagonist selectivity test | shares compounds with M1 antagonist | CHO-mGluR4 calcium flux, Fluo-4 fluorescence, glutamate EC80; active compounds read low | fluorescence response (max-min) at 10 µM | actives 0.9% (n = 1,700);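 active = fluorescence response below the plate's average for near-maximal glutamate wells, less 3 SD of those wells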;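 also: raw unnormalized fluorescence span taken in the window right after glutamate addition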
An asterisk follows results filed as active; ? = inconclusive; . = no result given. Most compounds without a hit are left out; they make up all but 8.8% or so of the library.

SMILES | RORA act | M1 antagonist | S1P1 ag-PAM | M1 ag | SF1 activator | S1P3 agonist | M1 antag conf | mGluR4 antag | others
O=C1NCCN2CCCC12 (centres undefined) | -24 | -0.2 | -14 | -0.58 | 12 | -3 | . | .
O=C(Cn1cc(C(=O)c2ccccc2)c2ccccc21)NCc1ccco1 | 22 | -0.11 | 24 | 0.34 | 24 | -1 | . | .
CCc1nc(N2CCNCC2)c(C#N)c2c1CSC(C)(C)C2 | -14 | -5.2* | -16 | -0.98 | 4 | -1 | 264* | 211
Cc1nn(CCC#N)c2c1P(=S)(N1CCCC1)OC(c1ccc(F)cc1)=N2 (centres undefined) | -16 | -0.0093 | 3 | -0.69 | 7 | -1 | . | .
O=C1NC(=O)C(Cc2cccs2)C(=O)N1 | 1 | -0.45 | -8 | 2.2 | -13 | 0 | . | .
O=C(CCc1nc(-c2ccccc2F)no1)N1CCC2(CC1)OCCO2 | -26 | -0.64 | -10 | -0.63 | -10 | -1 | . | .
Cc1nc2ccccc2c(=O)n1-n1cnnc1 | -3 | -2.7* | -14 | -0.7 | -20 | 0 | 726 | 236
Nc1ccccc1C(=O)OC1CSC1 | 1 | -6.2* | 2 | 0.24 | 30 | 0 | 668 | 241
Oc1ccc(C2NCc3ccccc3-n3cccc32)cc1Cl (centres undefined) | -6 | -3.5* | 94* | -1.8 | 5 | 0 | 579 | 248
O=c1[nH]c(=O)n(CCc2ccc(F)cc2)c(O)c1C=NCCCn1ccnc1 | -6 | 0.25 | -3 | -0.69 | 2 | 0 | . | .
OCCN(CC#CC(O)(c1ccccc1)C1CCCC1)CCO (centres undefined) | -8 | -1.2 | -1 | 0.65 | 4 | -1 | . | .
COC(=NC1CCCC1)C(O)c1c[nH]c2ccccc12 (centres undefined) | -13 | 0.76 | . | -0.57 | 1 | . | . | .
O=P(c1ccccc1)(c1ccccc1)N1CCCCC1 | -6 | 0.0072 | -7 | 0.27 | 8 | -3 | . | .
O=C(Cc1ccccc1)OC(COCc1ccccc1)CN1CCOCC1 (centres undefined) | 21 | -0.65 | -1 | 0.65 | -13 | -2 | . | .
CN(C)CCc1nn[nH]n1 | -22 | 0.34 | 1 | -0.16 | 4 | -2 | . | .
O=c1c2ccccc2nc(-c2ccccc2)n1-n1cccc1 | 0 | -2* | -4 | 0.97 | -8 | -2 | 632 | 249
c1cc2n(c1)-c1c(ccc3c1OCO3)CNC2c1ccc2c(c1)OCO2 (centres undefined) | -5 | -10* | 25 | -1.7 | -12 | 0 | 305* | 242
CC1(C)CN=C(NCc2ccccc2Cl)S1 | -11 | -5.1* | 5 | 1 | 5 | -1 | 350* | 193
COc1ccc(C2NCc3ccc4c(c3-n3cccc32)OCO4)cc1O (centres undefined) | 50* | -2.2* | 9 | -2.3 | 21 | -1 | 108* | 232
N=c1c[n+](CC23CC4CC(CC(C4)C2)C3)[n-]o1 | -13 | 0.37 | -32 | 0.45 | -6 | 2 | . | .
O=c1[nH]c(=O)n(Cc2ccco2)c(O)c1C=NCCCn1ccnc1 | -9 | -2.8* | 1 | -0.38 | -8 | -2 | 672 | 262
CN1CCC(N(C)c2ncnc3ccc(Br)cc23)CC1 | 8 | -0.9* | -1 | -0.34 | 30 | 1 | 516 | 244
COc1ccccc1OCCCn1cc(C(=O)c2ccco2)c2ccccc21 | 65* | -0.083 | 15 | 2.2 | 52* | -2 | . | .

Bioassay records: PubChem BioAssay, several laboratories
